CHRM1 PAM – positive allosteric modulators of human M1 muscarinic receptor; activation, % at 3 µM; CHO-K1 hM1, Fluo-8 calcium fluorescence, ACh EC20; 0% = ACh EC20, 100% = maximal ACh; AID 588819; 360,000 compounds, 0.088% hits; P11229; in the data active means activation above about 19%, passing the limit was not always enough
CHRM5 agonist – agonists of human muscarinic M5 receptor (CHRM5); AID 624037; 360,000 compounds, 0.19% hits; P08912; activation, % at 3 µM; CHO-K1 hM5 cells, Fluo-8 calcium fluorescence; 0% DMSO wells, 100% maximal acetylcholine response;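 active means activation above the run's mean over test compounds plus 3 SD, cut at about 23% in these data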;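 further: signal is peak over basal fluorescence ratio across the kinetic read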
Target sequence (P08912 whole entry, looked up): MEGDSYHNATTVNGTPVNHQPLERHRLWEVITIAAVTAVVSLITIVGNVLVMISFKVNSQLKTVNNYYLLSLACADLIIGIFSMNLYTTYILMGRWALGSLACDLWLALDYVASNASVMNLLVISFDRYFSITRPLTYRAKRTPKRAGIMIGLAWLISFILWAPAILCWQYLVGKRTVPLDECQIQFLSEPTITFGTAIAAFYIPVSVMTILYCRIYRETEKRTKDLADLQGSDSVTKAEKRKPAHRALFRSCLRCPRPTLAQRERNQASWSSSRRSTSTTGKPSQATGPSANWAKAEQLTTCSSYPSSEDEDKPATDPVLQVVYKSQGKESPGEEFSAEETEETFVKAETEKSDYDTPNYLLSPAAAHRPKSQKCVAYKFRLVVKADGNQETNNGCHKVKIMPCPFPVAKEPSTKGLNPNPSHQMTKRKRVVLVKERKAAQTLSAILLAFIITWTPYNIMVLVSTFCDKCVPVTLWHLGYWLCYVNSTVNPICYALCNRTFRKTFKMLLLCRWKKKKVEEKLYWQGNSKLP
CHRM5 antagonist – blocks acetylcholine activation of human M5 receptor. P08912. CHO-hM5 cells, Fluo-8 calcium fluorescence, ACh EC80. inhibition, % at 3 µM. 360,000 compounds, 0.59% hits. AID 624040;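 active means inhibition above a per-plate cutoff, the mean of that plate's test compounds plus 3 SD, cut at about 27% in these data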
CHRM5 PAM – CHRM5 positive allosteric modulation | P08912 | CHO-K1 hM5, Fluo-8 calcium, ACh EC20 PAM; 0% = ACh EC20, 100% = ACh EC100 | activation, % at 3 µM | 360,000 compounds, 0.3% hits | AID 624038;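 active means activation above the run cutoff, the mean activation of all test compounds plus 3 SD, cut at about 18% in these data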
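System: CHO-K1 cell line with stable human muscarinic M5 receptor expression | Also added: EC20 acetylcholine as agonist stimulus | Compound: One concentration, 3 µM final (nominal) | Timing: Fluo-8 loading 80 min at 37 °C plus 30 min room temperature | Measured by: Fluo-8 calcium dye fluorescence, kinetic read | Read-out basis: % activation, ACh-normalized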
M1 antag – blocks human M1 muscarinic receptor; P11229; CHO-K1 hM1, Fluo-8 calcium fluorescence, ACh EC80 antagonist; inhibition, % at 3 µM; 360,000 compounds, 1.3% hits; AID 588852;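 active means percent inhibition above its own plate's cutoff, namely the mean of that plate's compound wells plus 3 SD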;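 further: peak over basal fluorescence ratio during 140 s after agonist addition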
CHRM1 agonist – activates human CHRM1 receptor. P11229. CHO-K1 hM1, Fluo-8 calcium fluorescence, agonist mode; 0% DMSO, 100% acetylcholine EC100. activation, % at 3 µM. 360,000 compounds, 0.33% hits. AID 588814;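 active means activation above the run's mean compound activation plus 3 SD, cut at about 16% in these data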;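 further: peak over basal fluorescence ratio within a 140 s kinetic read after compound addition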
Of the large screens only hits and unclear results are named; the others gave an inactive call. The list is not random: actives were taken first. Their share in the collection is about 2%.

CNCC/C=C1/c2ccccc2CSc2ccccc21	CHRM5 antagonist 81, M1 antag 95
O=C(c1ccc(S(=O)(=O)Nc2cccc(C(F)(F)F)c2)cc1)N1CCOCC1	none
Cc1ccc(-c2cc(C(=O)N3CCN(c4ncccn4)CC3)c3ccccc3n2)cc1	M1 antag 31
Cc1cc(C)cc(NC(=S)N2CCN(c3ncc(C(F)(F)F)cc3Cl)CC2)c1	none
Cc1cc(C(=O)Nc2cccc(-c3ccc(N4CCOCC4)nn3)c2)ccc1[N+](=O)[O-]	M1 antag 35
O=C(NCc1ccccc1)C(c1ccccc1)N(Cc1cccs1)C(=O)c1cnccn1 (stereo not given)	M1 antag 43
O=C(c1ccc2nc[nH]c2c1)N1CCN(c2ncc(C(F)(F)F)cc2Cl)CC1	CHRM1 PAM 25.6
CCN(C(=O)c1cc(OC)c(OC)c(OC)c1)C1CCCCC1	none
O=C(Nc1ccn(CCCN2CCN(Cc3cccc4ccccc34)CC2)c(=O)n1)OCc1ccccc1	M1 antag 30
CCCCn1nnnc1C(c1cc2ccccc2o1)N(CCC#N)Cc1ccccc1 (stereo not given)	none (no result: CHRM1 PAM, M1 antag, CHRM1 agonist)
O=C(c1cc([N+](=O)[O-])ccc1N1CCOCC1)N1CCCCC1	none
COc1ccc(-c2csc(C(NC(C)=O)c3cccc(F)c3)n2)cn1 (stereo not given)	none
COC(=O)c1cc2c(n1S(=O)(=O)c1ccc(C)cc1)C(=O)C(=O)c1[nH]cc(C(=O)OCc3ccccc3)c1-2	none
O=C(NC1CCCCC1)N1CCN(c2ccc([N+](=O)[O-])cc2)CC1	M1 antag 27
COc1ccc(Cn2c(C)nnc2-c2cnn(C)c2N)cc1	none
Cc1ccccc1S(=O)(=O)NC(=O)C1(C)CCN1C(=O)CC(c1ccccc1)c1ccccc1 (stereo not given)	none
COc1cc(CCNC2=CC(=O)c3ncccc3C2=O)ccc1O	none
CCOC(=O)C1=CC[C@@H](c2ccccc2C(F)(F)F)N(S(=O)(=O)c2ccc(C)cc2)[C@H]1c1ccc(C#N)cc1	none
O=C1/C(=C\c2cc(Cl)c(O)c(Cl)c2)SC(=S)N1Cc1ccccc1	M1 antag 54, CHRM1 agonist 51
CC(=O)c1cccc(Oc2cc(NN3CCCCC3)c([N+](=O)[O-])cc2[N+](=O)[O-])c1	none
CCCCNc1c(-c2cccc(-c3ccc(OC)cc3)c2)nc2ccc(C)cn12	CHRM5 antagonist 34, M1 antag 59
CC1=C(C)C(=O)C(N2CCOCC2)=CC1=O	CHRM5 PAM 21
C[C@H](CO)N1C[C@H](C)[C@@H](CN(C)C(=O)c2ccccc2)OCc2cn(nn2)CCCC1=O	none
CC1CN(c2nc3c(c(=O)n(C)c(=O)n3C)n2Cc2c(F)cccc2Cl)CC(C)O1 (stereo not given)	CHRM1 agonist 18
O=C(CN1C(=O)S/C(=C/c2cccs2)C1=O)N1CCCC1	none
CCc1ccc(NC(=S)NC2CC3CCCC(C2)N3Cc2cccs2)cc1 (stereo not given)	M1 antag 27
O=C1CCC(C(=O)N2CCCO2)CN1Cc1cccc(C(F)(F)F)c1 (stereo not given)	CHRM5 PAM 19
Cc1ccc2ccccc2c1C(O)c1ncc(-c2ccc(Cl)cc2)[nH]1 (stereo not given)	none
CCN(C(=O)COC(=O)CNS(=O)(=O)c1ccc(C)cc1)C1CCS(=O)(=O)C1 (stereo not given)	none
O=C(C[n+]1ccc(Cc2ccccc2)cc1)Nc1ccc([N+](=O)[O-])cc1Cl	M1 antag 86
CCN(CC1CCCN(CCc2cccc(OC)c2)C1)C(=O)c1ccc(COC)o1 (stereo not given)	none
COc1ccc(NC(=O)Nc2ccc([N+](=O)[O-])cc2)cn1	CHRM5 antagonist 34
Cc1nc2c(OCc3ccc(C#N)cc3)cccn2c1N(C)Cc1cccs1	M1 antag 45
CC(=O)C1=CCC(c2ccc(C)cc2)N(S(=O)(=O)c2ccc(Cl)cc2)C1 (stereo not given)	none
O=C(CCN1C(=O)/C(=C\c2cccs2)SC1=S)Nc1ccc(C(=O)O)cc1	none
CN1CCN(CC(O)(c2ccc(Cl)cc2)c2ccc(Cl)cc2)CC1	CHRM5 antagonist 36, M1 antag 72

Bioassay records as filed in PubChem.
